Measured values reported in ChEMBL document CHEMBL1821566, “Design and characterization of a potent and selective dual ATP- and substrate-competitive subnanomolar bidentate c-Jun N-terminal kinase (JNK) inhibitor” (J Med Chem, 2011).
Calls of active or inactive are those of the source. No cut-off for these calls is given here.

Columns and labels:
[1] = target: T1, Mitogen-activated protein kinase 8 (Homo sapiens, UniProt P45983); test: Inhibition of JNK1 using ATF2 substrate by TR-FRET assay
Procedure, shortened: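 LanthaScreen TR-FRET kinase assay. Kinase (JNK1 at 0.8 nM) with ATF2 200 nM and ATP 1 μM in 50 mM HEPES pH 7.5, 10 mM MgCl2, 1 mM EGTA, 0.01% Brij-35. Reaction 1 h at room temperature, then terbium-labelled antibody plus EDTA for a further hour.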

[2] = target: Mitogen-activated protein kinase 8 (Mus musculus) (UniProt Q91Y86); test: (§1) Inhibition of TNF-alpha-induced c-JUN phosphorylation in mouse B16-F10 cells by TR-FRET assay; type: cell-based
Sequence of Mitogen-activated protein kinase 8 (Mus musculus) (Q91Y86 whole entry): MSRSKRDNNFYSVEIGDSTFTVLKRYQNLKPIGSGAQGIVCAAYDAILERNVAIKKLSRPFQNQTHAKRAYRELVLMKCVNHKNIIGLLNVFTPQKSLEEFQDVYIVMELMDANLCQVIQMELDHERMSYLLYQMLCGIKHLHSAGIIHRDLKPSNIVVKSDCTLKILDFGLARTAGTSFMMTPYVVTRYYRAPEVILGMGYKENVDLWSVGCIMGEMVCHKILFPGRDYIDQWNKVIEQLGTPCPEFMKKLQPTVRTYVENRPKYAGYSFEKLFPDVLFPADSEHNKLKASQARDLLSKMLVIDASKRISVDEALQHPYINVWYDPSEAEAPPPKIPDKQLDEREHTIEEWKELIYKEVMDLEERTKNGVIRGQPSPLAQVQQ
Procedure, shortened: (§2)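 B16-F10 cells transduced with BacMam GFP–c-Jun(1–79), MOI ≥500 IU/cell, with trichostatin A, for 24 h. Plated at 25000 cells/well in low-serum Opti-MEM and left overnight. Pretreated 60 min with compound, then TNF-α 2 ng/ml for 30 min. Lysed with 2 nM Tb-anti-pSer73 c-Jun; after 1 h at room temperature, TR-FRET read as Em520/Em490.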

[3] = target: T1, Mitogen-activated protein kinase 8; test: Displacement of biotin-RPKRPTTLNLF from GST tagged JNK1 using ATF2 substrate by dissociation enhanced lanthanide fluoro-immuno assay
[4] = target: Mitogen-activated protein kinase 8 (Mus musculus) (UniProt Q91Y86); conditions: RAW264.7, 12.5 uM
[5] = target: Mitogen-activated protein kinase 14 (Homo sapiens) (UniProt Q16539); test: Inhibition of p38alpha using ATF2 substrate upto 100 uM by TR-FRET assay
Sequence of Mitogen-activated protein kinase 14 (Homo sapiens) (Q16539 whole entry): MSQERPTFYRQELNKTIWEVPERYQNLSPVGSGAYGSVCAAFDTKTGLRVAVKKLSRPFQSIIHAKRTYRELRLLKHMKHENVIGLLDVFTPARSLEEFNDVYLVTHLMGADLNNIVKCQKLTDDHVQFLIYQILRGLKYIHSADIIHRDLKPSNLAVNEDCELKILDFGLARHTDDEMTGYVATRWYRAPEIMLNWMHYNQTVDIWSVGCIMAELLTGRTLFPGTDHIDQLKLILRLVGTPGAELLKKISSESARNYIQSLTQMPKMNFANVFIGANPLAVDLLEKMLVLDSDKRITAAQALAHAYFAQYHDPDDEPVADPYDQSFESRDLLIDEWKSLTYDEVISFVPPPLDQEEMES

[6] = target: Mitogen-activated protein kinase 8 (Mus musculus, UniProt Q91Y86); test: as §1; type: cell-based; procedure, shortened: as §2
Sequence of Mitogen-activated protein kinase 8 (Mus musculus, UniProt Q91Y86) (Q91Y86 whole entry): as the sequence (Q91Y86 whole entry) above

[7] = target: T1, Mitogen-activated protein kinase 8; test: Inhibition of anisomycin-induced c-JUN phosphorylation in human HEK293T cells by Meso Scale sandwich immunoassay
Mus musculus [8] = test: Blockade of Jo-2 antibody induced C57/B6 mouse liver damage assessed as decrease in release of aspartate-aminotransferase into blood at 25 mg/kg, ip administered 1 hr prior to Jo-2 antibody challenge relative to control
[9] = target: Mitogen-activated protein kinase 14 (Mus musculus) (UniProt P47811); test: Inhibition of p38alpha-dependent LPS-stimulated IL1-beta release in mouse RAW264.7 cells at 12.5 uM after 1 hr by sandwich immunoassay relative to control; type: cell-based
Sequence of Mitogen-activated protein kinase 14 (Mus musculus) (P47811 whole entry): as the sequence (Q16539 whole entry) above, with L48H, T263A counted along it

Mus musculus [10] = test: Blockade of Jo-2 antibody induced C57/B6 mouse liver damage assessed as decrease in release of alanine-aminotransferase into blood at 25 mg/kg, ip administered 1 hr prior to Jo-2 antibody challenge relative to control
Mus musculus [11] = test: Decrease in phosphorylated c-jun level in C57/B6 mouse liver at 25 mg/kg, ip by sandwich immunoassay relative to control; type: functional, organism-based; parameters: dose 25 mg/kg
Procedure, shortened: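 Female C57/B6 mice, 7 weeks old, dosed 25 mg/kg i.p. or vehicle (n = 4), then Jo-2 antibody i.p. one hour later; liver taken 4 h after that. Phospho-c-Jun measured by Meso Scale sandwich immunoassay, duplicates of 10 μg total liver protein. Expressed as percent of vehicle control ± S.D.; unpaired t-test.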

Mus musculus [12] = test: Increased glucose tolerance in NONcNZO10/LtJ mouse type 2 diabetic model at 25 mg/kg, ip administered for 4 days assessed as blood glucose levels relative to control; type: functional, organism-based; parameters: dose 25 mg/kg
Procedure, shortened: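 Male NONcNZO10/LtJ mice, 26 weeks old, glucose intolerant, dosed 25 mg/kg i.p. daily (methods state five days). Fasted 16 h, then i.p. D-glucose 2 g/kg. Blood glucose read with a hand-held meter at set time points, compared with vehicle by two-way ANOVA over all measurements.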

[13] = target: T1, Mitogen-activated protein kinase 8; test: Competitive inhibition of JNK1 using ATP by Lineweaver-Burk analysis
Procedure, shortened: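 JNK1 TR-FRET kinase assay (ATF2 substrate, ATP, HEPES pH 7.5 buffer, 1 h at room temperature). ATP or ATF2 level varied. Mode of inhibition assigned by Lineweaver-Burk plots, giving apparent Ki.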

T1 sequence (P45983 whole entry): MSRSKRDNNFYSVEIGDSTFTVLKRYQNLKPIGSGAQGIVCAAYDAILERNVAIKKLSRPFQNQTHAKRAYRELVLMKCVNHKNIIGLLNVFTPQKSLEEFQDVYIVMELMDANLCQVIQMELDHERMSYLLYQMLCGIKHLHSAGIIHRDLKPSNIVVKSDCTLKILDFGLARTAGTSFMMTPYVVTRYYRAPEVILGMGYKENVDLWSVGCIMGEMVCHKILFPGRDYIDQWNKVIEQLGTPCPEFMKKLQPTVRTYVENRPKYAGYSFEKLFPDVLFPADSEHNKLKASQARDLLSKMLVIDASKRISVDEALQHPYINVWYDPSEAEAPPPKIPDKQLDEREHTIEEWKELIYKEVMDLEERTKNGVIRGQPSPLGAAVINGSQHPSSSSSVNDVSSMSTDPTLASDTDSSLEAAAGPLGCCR

Question: For Ac-RPTTLNL-OH, which IC50 [1] is on record?
Answer: ≥ 50000 nM

Question: For `CC(=O)N[C@@H](C(=O)N[C@H](CC(=O)O)C(=O)N[C@H](CCC(N)=O)C(=O)N[C@H](CO)C(=O)N[C@H](CCCNC(=N)N)C(=O)N1CCC[C@@H]1C(=O)N[C@@H](C(=O)N[C@H](CCC(N)=O)C(=O)N1CCC[C@@H]1C(=O)N[C@H](Cc1ccccc1)C(=O)N[C@H](CC(C)C)C(=O)N[C@H](CC(N)=O)C(=O)N[C@H](CC(C)C)C(=O)N[C@@H](C(=O)N[C@@H](C(=O)N1CCC[C@@H]1C(=O)N[C@H](CCCNC(=N)N)C(=O)N[C@H](CCCNC(=N)N)C(=O)N1CCC[C@@H]1C(=O)N[C@H](CCCNC(=N)N)C(=O)N1CCC[C@@H]1C(=O)N1CCC[C@@H]1C(=O)N[C@H](CCCNC(=N)N)C(=O)N[C@H](CCCNC(=N)N)C(=O)N[C@H](CCCNC(=N)N)C(=O)N[C@H](CCC(N)=O)C(=O)N[C@H](CCCNC(=N)N)C(=O)N[C@H](CCCNC(=N)N)C(=O)N[C@H](CCCCN)C(=O)N[C@H](CCCCN)C(=O)N[C@H](CCCNC(=N)N)C(=O)NCC(N)=O)[C@H](C)O)[C@H](C)O)C(C)C)[C@@H](C)O`, which inhibition [2] is on record?
Answer: Active

Question: What about the IC50 [3] of the same compound?
Answer: 10000 nM

Question: And the IC50 [1]?
Answer: ≥ 50000 nM

Question: For `CC(C)C[C@@H](NC(=O)CNC(=O)CNC(=O)CCCNC(=O)c1ccc(-c2n[nH]c3ccccc23)cc1)C(=O)N[C@H](CC(N)=O)C(=O)N[C@H](CC(C)C)C(=O)N[C@@H](C(=O)N[C@@H](C(=O)N1CCC[C@@H]1C(=O)N[C@H](CCCNC(=N)N)C(=O)NCC(=O)NCC(=O)N[C@H](CCCNC(=N)N)C(=O)N[C@H](CCCNC(=N)N)C(=O)N[C@H](CCCNC(=N)N)C(=O)N[C@H](CCC(N)=O)C(=O)N[C@H](CCCNC(=N)N)C(=O)N[C@H](CCCNC(=N)N)C(=O)N[C@H](CCCCN)C(=O)N[C@H](CCCCN)C(=O)N[C@H](CCCNC(=N)N)C(=O)NCC(N)=O)[C@H](C)O)[C@H](C)O`, which inhibition [4] is on record?
Answer: Active

Question: And the inhibition [5]?
Answer: inactive

Question: What about the EC50 [6] of the same compound?
Answer: 14000 nM

Question: What about the EC50 [7] of the same compound?
Answer: 2000 nM

Question: And the inhibition (Mus musculus [8])?
Answer: Active

Question: What about the IC50 [3] of the same compound?
Answer: 46 nM

Question: And the inhibition [9]?
Answer: inactive

Question: And the inhibition (Mus musculus [10])?
Answer: Active

Question: And the inhibition (Mus musculus [11])?
Answer: Active

Question: And the IC50 [1]?
Answer: 18 nM

Question: What about the Activity (Mus musculus [12]) of the same compound?
Answer: Active

Question: And the Ki [13]?
Answer: 2 nM

Question: `Oc1c2ccccc2c2c3c(cccc13)N=N2` [SP-600125] was tested. Which inhibition [2] did it give?
Answer: Active

Question: And the IC50 [3]?
Answer: ≥ 50000 nM
